Experimental data of several laboratories.
Compare with care: the assays were run in different laboratories.
Sample: plasma

Structure (SMILES)	species	route	dose	notes	AUC(0-t)
CCc1cc(C(=O)NC)c2nccc(N3CCc4c(cc(Cn5ccnc5)cc4-c4cn(C)nc4C(F)(F)F)C3=O)c2c1	male CD-1 mouse	oral	150 mg/kg	–	527000 ng·h/mL
COc1ccc(C(O)COc2ccc(-c3csc(-c4ccc(OCC(O)c5ccc(OC)c(OC)c5)cc4)n3)cc2)cc1OC (centres unmarked)	C57BL/6 mouse	intravenous	3 mg/kg	–	4700 ng·h/mL
CCc1cc(OC)c2nccc(N3CCc4c(cc(Cn5ccnc5)cc4-c4cn(C)nc4C(F)(F)F)C3=O)c2c1	male CD-1 mouse	oral	50 mg/kg	–	106000 ng·h/mL
Cc1nc(-c2cnc(NC(C)C)n(C)c2=O)ccc1Oc1ccnc(-c2cnn(C)c2)c1	female mouse	oral	15 mg/kg	single dose	113000 ng·h/mL
CC[C@H](C)[C@@H]1NC(=O)[C@@](C)(NC(=O)[C@H](CCCNC(=N)N)NC(=O)[C@H](CC(C)C)NC(=O)[C@@H](NC(=O)[C@H](CCC(N)=O)NC(=O)[C@H](CC(C)C)NC(C)=O)[C@@H](C)O)CCCC=CCCC[C@@](C)(C(=O)N[C@@H](CC(C)C)C(=O)N[C@@H](Cc2ccc3ccccc3c2)C(N)=O)NC(=O)[C@H](CCCNC(=N)N)NC(=O)[C@H](CCC(N)=O)NC1=O	male BALB/c mouse	intravenous	15 mg/kg	–	260000 ng·h/mL
C=CC(=O)N1CC2CC(n3nc(-c4ccc(C(=O)Nc5ccccn5)cc4)c4c(N)ncnc43)CC2C1 (centres unmarked)	SCID mouse	oral	3 mg/kg	–	588 ng·h/mL
CN1CCC[C@H](CN2c3ccccc3Sc3ccccc32)C1.Cl	mouse	intraperitoneal	32 mg/kg	single dose	6920 ng·h/mL
CS(=O)(=O)CCNCc1ccc(-c2ccc3ncnc(Nc4ccc(OCc5cccc(F)c5)c(Cl)c4)c3c2)o1	nude mouse	oral	50 mg/kg	single dose	34100 ng·h/mL
